# A selection: hits, their analogues and other compounds. The true share with any hit is near 2.3%.
# TRPC6 act: mouse TRPC6 channel activators, primary screen, cell-based, HEK293, membrane potential dye; Short transient receptor potential channel 6 (Mus musculus), Q61143; HEK293-TRPC6 membrane potential dye fluorescence; stronger effect = higher value; 0.13% of 310,000 active; B-score at 10 µM;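 active = B-score of the integrated fluorescence ratio above library mean plus 3 SD, and starting fluorescence ratio within library mean plus 5 SD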;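 note: higher score means more depolarization so channel activation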
# TRPC4 inh: inhibitors of mouse TRPC4 channel, primary screen, Fluo4 calcium, HEK293 TRPC4beta/mu-opioid cells; DAMGO-evoked Fluo4 calcium flux; stronger effect = lower value; 0.39% of 300,000 active; B-score at 10 µM; AID 2247, 2010; Short transient receptor potential channel 4 (Mus musculus), Q9QUQ5;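 active = B-score over 3 SD under the library average, no early fluorescence shift, positive overall ratio signal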
# Target sequence (Q9QUQ5 whole entry, looked up): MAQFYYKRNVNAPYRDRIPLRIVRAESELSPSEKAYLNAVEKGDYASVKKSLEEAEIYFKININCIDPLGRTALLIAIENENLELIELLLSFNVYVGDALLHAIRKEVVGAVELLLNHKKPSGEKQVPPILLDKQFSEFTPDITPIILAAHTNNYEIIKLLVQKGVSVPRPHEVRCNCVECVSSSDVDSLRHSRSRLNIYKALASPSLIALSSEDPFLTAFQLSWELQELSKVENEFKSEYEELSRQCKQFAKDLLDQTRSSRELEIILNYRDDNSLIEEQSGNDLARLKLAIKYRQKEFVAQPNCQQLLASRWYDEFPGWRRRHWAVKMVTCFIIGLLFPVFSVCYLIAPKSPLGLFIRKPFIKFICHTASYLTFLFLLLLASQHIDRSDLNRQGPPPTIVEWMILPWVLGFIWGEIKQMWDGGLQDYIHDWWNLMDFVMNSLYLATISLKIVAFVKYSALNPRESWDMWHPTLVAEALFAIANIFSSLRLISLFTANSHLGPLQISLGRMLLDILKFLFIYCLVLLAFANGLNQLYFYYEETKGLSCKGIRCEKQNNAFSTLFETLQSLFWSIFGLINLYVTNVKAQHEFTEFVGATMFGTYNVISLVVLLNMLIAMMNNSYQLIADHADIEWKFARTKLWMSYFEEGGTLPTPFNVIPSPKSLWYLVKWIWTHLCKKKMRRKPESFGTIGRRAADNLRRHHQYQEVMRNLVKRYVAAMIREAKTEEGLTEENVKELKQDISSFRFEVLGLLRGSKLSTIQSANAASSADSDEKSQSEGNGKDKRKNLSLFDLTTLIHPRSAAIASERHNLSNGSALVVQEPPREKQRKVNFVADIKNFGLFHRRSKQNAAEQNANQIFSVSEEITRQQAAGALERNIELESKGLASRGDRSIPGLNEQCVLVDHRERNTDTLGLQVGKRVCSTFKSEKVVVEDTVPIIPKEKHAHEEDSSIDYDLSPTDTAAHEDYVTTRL
#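 test system = HEK293 cells with stable TRPC4beta plus mu-opioid receptor expression | detection = Fluo4 Ca2+ flux fluorescence | read-out = integrated fluorescence ratio relative to baseline, converted to per-well B score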
# DNA FID counter: compounds displacing fluorescent DNA intercalator, primary screen, artefact control for HCV NS3 helicase inhibitor project, biochemical, FID fluorescence; DNA fluorescent intercalator displacement; inhibition, % at 7.9 µM; 0.17% of 290,000 active; AID 1845, 2009; in the data active = inhibition above about 37%;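 note: 0% = vehicle and 100% = reference compound; higher means more ethidium bromide displaced from hairpin DNA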
# TRPC4 agonist: activators of mouse TRPC4 channel, primary screen, Fluo4 calcium, HEK293 TRPC4beta/mu-opioid cells; Fluo4 calcium fluorescence; stronger effect = higher value; Short transient receptor potential channel 4 (Mus musculus), Q9QUQ5; 0.49% of 310,000 active; B-score at 10 µM;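 active = B-score above 5 SD of library B-scores, and initial fluorescence ratio not above library mean plus 5 SD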;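 note: positive B-score marks a calcium rise read as TRPC4 activation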
#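 Technique: kinetic Fluo4 calcium fluorescence; Test system: TRPC4beta and mu-opioid receptor HEK293 stable cells; Measure: B-scored integrated calcium fluorescence ratio; Benchmarks: low control buffer alone, high control maximal DAMGO; Schedule: 45 min room-temperature Fluo4 loading, 110 s read.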
# TRPC4 potent: positive allosteric modulators of TRPC4, primary screen, cell-based, mouse TRPC4beta, HEK293 mu-opioid, Fluo-4 calcium; Short transient receptor potential channel 4 (Mus musculus), Q9QUQ5; DAMGO EC20, Fluo-4 Ca2+ flux; stronger effect = higher value; B-score at 10 µM; 0.42% of 310,000 active;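 active = B-score of calcium response area above 5 SD of library B-scores, with initial fluorescence ratio within 5 SD of library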;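 note: B-score of integrated fluorescence ratio over time as area under calcium response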
# TRPC6 inh: mouse TRPC6 channel inhibitors, primary screen, cell-based, HEK293, membrane potential dye | ACh-evoked depolarization; stronger effect = lower value | 1.1% of 310,000 active | B-score at 10 µM;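 active = B-score under library mean minus 3 SD, initial fluorescence not abnormally high, positive integrated signal ratio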;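 note: B-score derived from integrated fluorescence ratio over the kinetic read; more negative B-score means stronger inhibition of depolarization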
# An asterisk follows results filed as active; i = inactive; x = no result shown.
SMILES,TRPC6 act,TRPC4 inh,DNA FID counter,TRPC4 agonist,TRPC4 potent,TRPC6 inh
Cc1sc2ccc3sccc3c2[n+]1C,i,i,-23,i,i,-5.4*
c1ccc(Nc2nc(Nc3ccccc3)nc(N3CCNCC3)n2)cc1,i,i,1,146*,i,i
COc1cc(CNCCO)cc(Cl)c1OCc1ccc(Cl)cc1Cl,i,i,43*,i,i,i
CC(C)C(=O)Nc1c2c(nn1-c1ccc(F)cc1)CSC2,i,i,-5,i,i,i
CCCCn1c(N)c(N(CCOC)C(=O)COC(=O)COc2cc(C)c(Cl)cc2C(C)C)c(=O)[nH]c1=O,i,i,x,i,i,i
O=S(=O)(c1ccccc1Cl)N1CCC(Cc2ccccc2)CC1,i,i,-16,i,20*,i
O=C(CN1C(=O)c2cccc3cccc1c23)NC1CCCCC1,i,i,-16,i,i,i
CC(=O)n1c2c(c3ccccc31)OC(N)=C(C#N)C2c1ccc(C(C)C)cc1 (configuration not stated),i,i,-11,i,12*,i
CCCN(CCC(=O)Nc1cc(OC)cc(OC)c1)CC1CC1,i,i,9,162*,i,i
COc1ccc(C2(c3ccc(O)cc3O)CC(c3ccccc3Cl)NC(=S)N2)cc1 (configuration not stated),i,i,-24,i,11*,i
CCOC(=O)c1c(NC(NC(C)=O)C(Cl)(Cl)Cl)sc2c1CCCC2 (configuration not stated),i,i,-21,i,21*,i
Cc1cc(NC(=O)c2ccc3[nH]c(C)c(C)c3c2)ccn1,i,i,37*,i,i,i
CC1CCC2C(=O)N(c3ccc(NC4CCN(Cc5ccccc5)CC4)c([N+](=O)[O-])c3)C(=O)C2C1 (configuration not stated),i,i,7,72*,i,i
COc1ccc(CNCCc2ccc(Cl)cc2)cc1OCc1ccccc1,i,i,24,47*,i,i
CN(CCc1ccccn1)C(=O)c1cc(COc2ccc(F)cc2F)on1,i,i,-19,i,i,i
CCCN(CCC)CCCNC(=O)c1cc2c(=O)n(C)c3ccccc3c2n1C,i,i,26,59*,16*,i
O=C(CSc1n[nH]c(=O)n1-c1cccnc1)Nc1ccccc1Cl,i,i,-7,i,i,i
Cc1c(NS(=O)(=O)c2ccc(N)cc2)c(=O)n(-c2ccccc2)n1C,i,i,-4,i,i,i
COC(=O)c1ccc(CN2CCN(C3CCCCC3)C(CCO)C2)cc1 (configuration not stated),i,i,0,i,i,i
CC1CCc2c(sc(/N=C/N(C)C)c2C#N)C1 (configuration not stated),i,-6*,-15,i,i,i
CCOCCCNC(=O)c1ccc2c(=O)n(CCCOCC)c(=S)[nH]c2c1,i,i,-24,i,i,i
CCN(Cc1nc(-c2cccc(C)c2)no1)C(=O)c1ccc2c(c1)OCO2,i,i,-34,i,i,i
CCCNC(=O)c1onc(CSc2ccc(F)cc2)c1C(=O)NCCOC,i,i,x,i,i,i
CCCSc1ccc([C@H]2N[C@@](C)(C(=O)OC)[C@H]3C(=O)N(C)C(=O)[C@@H]23)cc1OC,i,i,x,i,i,i
CCOC(=O)C1=C(Cc2ccc(C)cc2)C(=O)c2ccccc2C1=O,13*,i,-9,i,i,i

# Screens: PubChem BioAssay, several laboratories
